These results are taken from PubChem BioAssay AID617 (SRMLSC, 2007).

The term IC50 denotes the concentration needed to halve the response being measured.

The subject of this assay is E. coli BW25113 ΔtolC growth inhibition, OD615. As to the kind of experiment: E. coli ΔtolC antibacterial growth inhibition – strain BW25113 ΔtolC::kan, dose response (AID 617). Summed up:
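system = E. coli BW25113 tolC deletion strain (ΔtolC::kan), whole bacterial cells | technique = optical density (absorbance) at 615 nm | dosing = compounds in serially diluted dose-response series | times = bacterial growth with compound for 20 h, 37 °C | evaluation = growth-inhibition IC50 from four-parameter logistic curve, bounds set to 0% and 100%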
Take `COc1ccc(CN(C(=O)CN2C(=O)COc3ccccc32)C2CCCC2)c(OC)c1`: the IC50 is 19.1 µM.

On to `CCC(Sc1nnnn1-c1ccccc1)C(=O)Nc1nc2ccccc2s1` (stereo unspecified), for which the IC50 is 5.44 µM.

Consider `N#CC1=C(SCC(=O)c2cc3ccccc3oc2=O)NC(=O)C(C#N)C12CCCC2` (stereo unspecified), for which the IC50 is 12.7 µM.

Take `C(=C\c1ccccc1)/CN1CCN(c2ncnc3c2oc2ccccc23)CC1`: the IC50 is 10.2 µM.

Turning to `CCCCOc1ccc(S(=O)(=O)N2CCCCCC2)cc1`, the IC50 is 23.8 µM.

For `O=S(=O)(c1ccccc1)N1CCN(Cc2ccccc2C(F)(F)F)CC1`, the IC50 was 16.8 µM.

Turning to `Cc1ccc(SC/C(O)=C(\C#N)c2nc3ccccc3s2)cc1`, the IC50 is 1.03 µM.

With `CCOC(=O)C1=C(C)NC(SCC(=O)Nc2cc(C)on2)=C(C#N)C1c1cccs1` (stereo unspecified), the half-maximal inhibitory concentration (IC50) was 11 µM.

Take `CCOC(=O)c1c(C)c(C(=O)Nc2cc(OC)ccc2OC)c(C)n1CC`: the IC50 was 24.3 µM.

Consider `Cc1cc(Cl)ccc1OC(C)C(=O)Nc1ccccc1N1CCOCC1` (stereo unspecified), for which the IC50 was 8.59 µM.

Regarding `CCOc1ccccc1N1CCN(C(=O)Nc2ccc(F)c(Cl)c2)CC1`, the half-maximal inhibitory concentration (IC50) was 10.2 µM.

Turning to `CCc1nnc(NC(=O)c2cccc(C(=O)Nc3nnc(CC)s3)n2)s1`, the IC50 was 2.16 µM.

As for `CCC(Oc1ccccc1)C(=O)Nc1ccc(-c2nnc(-c3ccco3)o2)cc1` (stereo unspecified), the 50% inhibitory concentration (IC50) was 18.2 µM.

In the case of `CN(C)c1nc(SCCOC(=O)Nc2ccccc2)nc(N(C)C)n1`, the IC50 is 12 µM.

As to `COC(=O)c1ccc(C2c3c(n[nH]c3C)C(=O)N2c2ccc(C)cc2)cc1` (stereo unspecified), the IC50 is 4.38 µM.

In the case of `Cc1cc(Nc2ccccc2)nc(-c2ccccc2O)n1`, the IC50 was 15.4 µM.

Turning to `CN1C(=O)C2(OCC(COc3ccc(Cl)cc3)O2)c2ccccc21` (stereo unspecified), the concentration for half-maximal inhibition (IC50) is 11.1 µM.

With `CCCCCn1c(CN2CCN(c3cccc(Cl)c3)CC2)nc2c1c(=O)n(C)c(=O)n2C`, the half-inhibitory concentration (IC50) was 15.2 µM.

With `COc1ccc2nc(NC(=O)C3COc4ccccc4O3)sc2c1` (stereo unspecified), the IC50 is 14.5 µM.

With `N=C(N)c1c(O)n(C2CCCCC2)c(=O)n(C2CCCCC2)c1=O`, the IC50 is 5.79 µM.

As for `CCN(CC)c1ccc(C(=O)Nc2cccc(F)c2)cc1`, the 50% inhibitory concentration (IC50) is 8.06 µM.

Consider `O=C1c2[nH]nc(-c3ccccc3O)c2C(c2ccccc2)N1Cc1ccco1` (stereo unspecified), for which the 50% inhibitory concentration (IC50) is 2.45 µM.

Take `CN(c1ccccc1C(=O)Nc1ccc(S(=O)(=O)N2CCCCC2)cc1)S(C)(=O)=O`: the IC50 was 7.39 µM.

Consider `Cc1ccc2c(c1)NC(=O)C(CC(=O)NCCCN1CCN(c3cc(Cl)ccc3C)CC1)O2` (stereo unspecified), for which the concentration for half-maximal inhibition (IC50) was 2.67 µM.

In the case of `Cc1cc(N2CCN(c3ccccc3)CC2)nc(-c2ccccc2)n1`, the IC50 was 14.3 µM.

`CCCCOn1c(C)c(C(=O)OCC)c2c3nonc3ccc21`: the concentration for half-maximal inhibition (IC50) is 18.4 µM.

`Cc1noc(C)c1C(=O)Nc1sc(C)c(-c2ccccc2)c1C#N`: the half-maximal inhibitory concentration (IC50) was 9.36 µM.

Consider `O/N=C(\c1ccc(Cl)cc1)c1cc2ccccc2o1`, for which the half-inhibitory concentration (IC50) was 5.7 µM.

Turning to `CCOC(=O)N1CCC(Nc2nc3ccccc3nc2NS(=O)(=O)c2ccc(Cl)cc2)CC1`, the IC50 was 5.49 µM.

On to `Cc1ccc(SCC(=O)N(Cc2nc(-c3ccccc3)no2)C(C)C)cc1`, for which the IC50 was 10.8 µM.

Consider `CN(C)S(=O)(=O)N(Cc1ccc(Br)cc1)c1ccccc1`, for which the 50% inhibitory concentration (IC50) was 12.9 µM.

Turning to `Cn1cccc1C(=O)Nc1nc(-c2ccccn2)cs1`, the half-maximal inhibitory concentration (IC50) is 2.42 µM.

Consider `CCCOc1ccc(C(=O)N2CCN(c3ccc(NC(=O)CC)cc3Cl)CC2)cc1`, for which the half-inhibitory concentration (IC50) was 14.6 µM.

For the compound `COc1ccc(C(C(O)C(=O)c2c[nH]c3ccccc23)N2CCN(c3ccc(OC)cc3)CC2)cc1` (stereo unspecified), the IC50 is 11.3 µM.

Consider `COC(=O)c1ccc(CSc2nc3ccccc3o2)cc1`, for which the IC50 is 20.2 µM.

As for `CCOC(=O)c1cccc(NC(=O)Nc2cc(OC)ccc2OC)c1`, the 50% inhibitory concentration (IC50) was 20.5 µM.

As to `COc1ccc2c(-c3ccccc3)cc(N3CCOCC3)nc2c1`, the IC50 was 17.9 µM.

Take `O=C(OC1CCc2ccccc2C1=O)c1ccccc1O` (stereo unspecified): the half-inhibitory concentration (IC50) was 27.7 µM.

With `C=CCn1c(SCC(O)Cn2c3ccccc3c3ccccc32)nnc1-c1ccco1` (stereo unspecified), the IC50 is 21.6 µM.

`O=C(Nc1sc2c(c1C(=O)O)CCC2)c1cccs1`: the IC50 was 13.8 µM.

For the compound `CCCc1ccc(Oc2cn[nH]c2-c2ccc(O)c(C)c2O)cc1`, the half-inhibitory concentration (IC50) is 1.84 µM.

`COc1cc(NS(=O)(=O)c2ccc(Br)cc2)c(OC)cc1NC(=O)c1ccco1`: the 50% inhibitory concentration (IC50) was 25.3 µM.

On to `O=C(Cn1c2c(c(-c3ccccc3)cc1=O)CCCC2)N1CCCCCC1`, for which the half-inhibitory concentration (IC50) was 6.09 µM.

As for `CC(C)c1ccc(OCc2ccc(C(=O)N3CCN(c4ccccn4)CC3)cc2)cc1`, the half-maximal inhibitory concentration (IC50) is 8.11 µM.

On to `COc1ccc(C2(O)CC3CCC(C2)N3c2nc(C)cc(C)c2C#N)cc1` (stereo unspecified), for which the IC50 is 24.6 µM.

Regarding `CCOC(=O)C1=C(N)OC2=C(C(=O)CCC2)C12C(=O)N1c3c(ccc(C)c32)C(C)=CC1(C)C` (stereo unspecified), the IC50 is 13.8 µM.

In the case of `O=C(c1ccc(COc2ccc3c(c2)CCC3)o1)N1CCN(c2ccccc2)CC1`, the IC50 was 10.7 µM.

On to `CCOC(=O)N1CCN(c2nc3ccccc3nc2C(C#N)S(=O)(=O)c2ccc(C)cc2)CC1` (stereo unspecified), for which the concentration for half-maximal inhibition (IC50) is 7.88 µM.

In the case of `O=C(CCSc1nnc2scc(-c3ccccc3)n12)Nc1nc(-c2ccccc2)ns1`, the IC50 is 16.6 µM.

For `O=C(COn1nnc2ccc(C(F)(F)F)cc21)Nc1nnc(-c2ccccc2)o1`, the half-inhibitory concentration (IC50) was 0.64 µM.

On to `Cc1nn(-c2ccccc2)c2sc(-c3n[nH]c(=S)o3)cc12`, for which the IC50 was 4.43 µM.

Regarding `Cc1cc(NS(=O)(=O)c2ccc(NC(=O)COc3ccccc3C(C)C)cc2)no1`, the IC50 is 16.5 µM.

As for `Cc1cccc(-c2cc3nc4c(c(N5CCOCC5)n3n2)CCCC4)c1`, the IC50 is 16 µM.

For `CSCc1nnc(NC(=O)c2ccc(S(=O)(=O)N(CC(C)C)CC(C)C)cc2)o1`, the concentration for half-maximal inhibition (IC50) was 0.3 µM.

In the case of `Cc1nn(Cc2ccc(C(=O)N3c4ccc(F)cc4CCC3C)o2)c(C)c1Br` (stereo unspecified), the concentration for half-maximal inhibition (IC50) was 9.71 µM.

As to `O=C(N1CCN(c2ccccn2)CC1)N1c2ccccc2Sc2ccccc21`, the IC50 is 19.4 µM.

Turning to `O=C(COC(=O)c1ccc(Oc2ccccc2)cc1)Nc1nnc(-c2ccccc2)o1`, the IC50 is 0.96 µM.

In the case of `N#Cc1nc(Cc2cccc3ccccc23)oc1NCc1ccc(F)cc1`, the IC50 is 11.7 µM.

For `CCc1nc(N2CCCCC2C)c2oc3ccccc3c2n1` (stereo unspecified), the half-maximal inhibitory concentration (IC50) was 13.6 µM.

Regarding `CN(C)c1ccc(C2C=C(c3ccc(Cl)cc3OC(F)F)Nc3ncnn32)cc1` (stereo unspecified), the IC50 is 1.95 µM.

As to `Cc1ccccc1S(=O)(=O)Cc1ccc(C(=O)N2CCN(c3cccc(C)c3C)CC2)o1`, the half-maximal inhibitory concentration (IC50) was 30.8 µM.

In the case of `Cc1ccc(C(c2nnnn2CCc2ccccc2)N2CCSCC2)cc1` (stereo unspecified), the IC50 is 30.9 µM.

With `Cc1nn(-c2nc3ccccc3n2Cc2ccccc2)c2c1C(=O)CC(C)(C)C2`, the IC50 was 8.51 µM.

Take `N#Cc1nc(-c2ccc(OCc3ccccc3)cc2)oc1NCCCN1CCOCC1`: the IC50 was 25.9 µM.

Consider `Cc1ccc(-n2c(C)cc(C3N=C(N)Nc4nc5ccccc5n43)c2C)c(C)c1` (stereo unspecified), for which the IC50 is 6.62 µM.

Take `Cc1ccccc1-c1nc(CN2CCC(C(=O)NCCC3=CCCCC3)CC2)c(C)o1`: the IC50 is 13.9 µM.

With `Cc1cc(N2CCCCC2)nc(SCc2ccc(C#N)cc2)n1`, the half-inhibitory concentration (IC50) was 12.1 µM.

Regarding `c1csc(-c2nc3nc4ccccc4nc3n2Cc2ccc3c(c2)OCO3)c1`, the IC50 was 9.62 µM.

Regarding `COc1ccc(C(C(O)C(=O)c2c[nH]c3ccccc23)N2CCN(c3ccccc3)CC2)cc1` (stereo unspecified), the half-inhibitory concentration (IC50) was 7.52 µM.

Take `COc1ccc2[nH]c3c(=O)n(CCCCC(=O)NCCN4CCCC4)c(=S)[nH]c3c2c1`: the half-maximal inhibitory concentration (IC50) was 17.4 µM.

In the case of `CC1(C)Cc2c(c(N3CCCC3)nc3sc4c(N5CCN(CCO)CC5)ncnc4c23)CO1`, the IC50 was 18.1 µM.

Regarding `CCCOC(=O)c1ccc(-c2c(C)noc2-c2ccc(OC)cc2O)o1`, the IC50 is 4.71 µM.

For the compound `O=C(CN1CCN(S(=O)(=O)c2ccc(F)cc2)CC1)Nc1ccc(Cl)c(C(F)(F)F)c1`, the half-maximal inhibitory concentration (IC50) is 9.07 µM.

For the compound `CC(C)Cn1c(N)c(C(=O)NCc2cccs2)c2nc3ccccc3nc21`, the IC50 is 12.9 µM.

On to `O=C(NCC1CCCO1)c1sc(=S)n2c1[nH]c(=O)c1ccc(C(=O)N3CCCCC3)cc12` (stereo unspecified), for which the IC50 is 16.4 µM.

As to `c1ccc(-c2nc(N3CCCCCC3)c3ccccc3n2)nc1`, the IC50 is 1.68 µM.

As to `N#Cc1c(NC(=O)c2ccc(Cn3cc(Br)cn3)o2)sc2c1CCCCCC2`, the IC50 is 11.5 µM.

As to `CCOC(=O)c1ccccc1NC(=O)C(C)Oc1ccccc1` (stereo unspecified), the IC50 was 30.3 µM.

As to `Cc1ccc2c(c1)c1c(n2CC(O)Cn2c(C)nc3ccccc32)/C(=N\O)CCC1` (stereo unspecified), the half-maximal inhibitory concentration (IC50) was 26.1 µM.

Consider `COc1ccc(OC)c(C(=O)COC(=O)c2cc(C)oc2C)c1`, for which the IC50 is 25.1 µM.

For `CCC(CC)c1nnc(NC(=O)c2c(-c3ccccc3)noc2C)s1`, the 50% inhibitory concentration (IC50) was 19.8 µM.

Regarding `Cc1ccc(C)n1-n1c(C)nc2sc3c(c2c1=O)CCCCC3`, the half-inhibitory concentration (IC50) is 69.2 µM.

For the compound `N#Cc1c(NC(NC(=O)c2ccco2)C(=O)c2ccccc2)sc2c1CCCC2` (stereo unspecified), the 50% inhibitory concentration (IC50) is 13.5 µM.

Take `N#Cc1cn(Cc2cccc(Cl)c2)c2ccccc12`: the IC50 is 7.45 µM.

Regarding `COc1cc(S(=O)(=O)N2CCC(O)(c3cccc(C(F)(F)F)c3)CC2)ccc1-n1cnnn1`, the IC50 is 11.1 µM.

On to `N#CC1=C(N)NC(SCc2ccccc2)=C(C#N)C12CCCCC2`, for which the half-inhibitory concentration (IC50) was 2.12 µM.

Take `CCc1c(C(=O)Nc2ncn(Cc3cccc(C)c3)n2)csc1C`: the IC50 was 29.1 µM.

For the compound `O=C(Nc1nnc(-c2ccccc2)o1)c1nc2ccccc2s1`, the half-inhibitory concentration (IC50) is 1.34 µM.

Consider `c1ccc(CC2CCN(c3nnnn3-c3ccccc3)CC2)cc1`, for which the IC50 was 9.95 µM.

On to `Clc1ccccc1OCc1nnc(-c2ccccc2Br)o1`, for which the IC50 is 12.4 µM.

For `CN(C)C1(c2nnnn2CCOC(=O)Nc2ccc(Cl)cc2)CCCCC1`, the IC50 was 8.24 µM.

`O=C(NCc1ccco1)c1ccc(S(=O)(=O)N2CCCc3ccccc32)cc1`: the 50% inhibitory concentration (IC50) was 30.2 µM.

As to `CCC(=Nc1ccc(OC)cc1OC)c1c(O)n(C2CCCCC2)c(=O)[nH]c1=O`, the IC50 is 4.85 µM.

On to `COc1ccccc1-c1cc(C(=O)N2CCN(c3ccccc3OC)CC2)no1`, for which the IC50 is 17.9 µM.

As to `CCSC1=C(C#N)C(c2ccc(Cl)cc2)C2=C(CCCC2=O)N1` (stereo unspecified), the IC50 is 8.21 µM.

On to `CN(c1ccccc1)c1nc(N2CCCC2)nc(-n2ccnc2)n1`, for which the IC50 was 4.03 µM.
